In ChEMBL document CHEMBL4196090, “Design, synthesis and biological evaluation of piperazinyl-β-carbolinederivatives as anti-leishmanial agents” (Eur J Med Chem, 2018):

What was measured:
[1] = Cytotoxicity against human HeLa cells after 65 hrs by alamar blue assay; type: cell-based
In short: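 HeLa cells first screened at 500 µM. Active compounds then tested for CC50: cells seeded at 2 × 10^4/well, exposed to compound 65 h, then Alamar Blue added for a further 5 h.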

Leishmania infantum [2] = assay: Antileishmanial activity against Leishmania infantum JPCM5 MCAN/ES/98/LLM-87 promastigotes after 72 hrs by alamar blue assay; type: functional, organism-based; conditions: MCAN/ES/98/LLM-87, 72 h
In short: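 L. infantum JPCM5 promastigotes grown at 26 °C in HOMEM. Exposed to serial compound dilutions for 72 h, then Alamar blue read-out to give EC50.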

[3] = Selectivity index, ratio of CC50 for human HeLa cells to EC50 for Leishmania infantum JPCM5 MCAN/ES/98/LLM-87 promastigotes; type: toxicity; conditions: read-out: Ratio CC50/EC50
In short: (§1)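 Selectivity index computed as CC50 (HeLa, Alamar blue) divided by EC50 for the respective parasite stage.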

Leishmania donovani [4] = assay: Antileishmanial activity against Leishmania donovani promastigotes after 72 hrs by alamar blue assay; type: functional, organism-based
In short: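 L. donovani promastigotes grown at 26 °C in M199 plus 10% heat-inactivated FCS. Exposed to serial compound dilutions for 72 h, then Alamar blue read-out to give EC50.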

[5] = Selectivity index, ratio of CC50 for human HeLa cells to EC50 for Leishmania donovani promastigotes; type: toxicity; conditions: read-out: Ratio CC50/EC50; in short: as §1
Leishmania infantum [6] = assay: Antileishmanial activity against Leishmania infantum JPCM5 MCAN/ES/98/LLM-87 axenic amastigotes after 72 hrs by alamar blue assay; type: functional, organism-based; conditions: MCAN/ES/98/LLM-87, 72 h
In short: (§2)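 Axenic amastigotes (L. donovani LdBOB; L. infantum clone JPCM5, grown at 26 °C in HOMEM) incubated 72 h with compounds. Viability read by Alamar blue; EC50 determined.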

[7] = Selectivity index, ratio of CC50 for human HeLa cells to EC50 for Leishmania infantum JPCM5 MCAN/ES/98/LLM-87 axenic amastigotes; type: toxicity; conditions: read-out: Ratio CC50/EC50; in short: as §1
Leishmania donovani [8] = assay: Antileishmanial activity against Leishmania donovani LdBOB axenic amastigotes after 72 hrs by alamar blue assay; type: functional, organism-based; in short: as §2
Leishmania donovani [9] = assay: Antileishmanial activity against Leishmania donovani LdBOB amastigotes infected in human THP1 cells after 72 hrs by Giemsa staining based microscopic method; type: functional, organism-based; conditions: THP-1, 72 h
In short: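 THP-1 cells, kept in MEM plus 10% FBS, plated at 20,000/well with 10 nM PMA, 37 °C, 5% CO2, 75 h. Washed in PBS with 1 mM CaCl2, 0.5 mM MgCl2, 0.1% BSA. Infected with axenic LdBOB amastigotes at MOI 5 for 18 h, washed, serial compound dilutions for 72 h. Methanol fixation, Giemsa stain, ~200 macrophages/well counted. % infection vs untreated control (100%) gives EC50.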

[10] = Selectivity index, ratio of CC50 for human HeLa cells to EC50 for Leishmania donovani LdBOB axenic amastigotes; type: toxicity; conditions: read-out: Ratio CC50/EC50; in short: as §1
[11] = Selectivity index, ratio of CC50 for human HeLa cells to EC50 for Leishmania donovani LdBOB amastigotes infected in human THP1 cells; type: toxicity, cell-based; conditions: read-out: Ratio CC50/EC50; in short: as §1
Leishmania infantum [12] = assay: Selectivity ratio of EC50 for antileishmanial activity against Leishmania infantum JPCM5 MCAN/ES/98/LLM-87 promastigotes to EC50 for antileishmanial activity against Leishmania infantum JPCM5 MCAN/ES/98/LLM-87 amastigotes; type: functional
Leishmania infantum [13] = assay: Potency index, ratio of pentamidine EC50 to compound EC50 for antileishmanial activity against Leishmania infantum JPCM5 MCAN/ES/98/LLM-87 promastigotes; type: functional
Leishmania infantum [14] = assay: Potency index, ratio of miltefosine EC50 to compound EC50 for antileishmanial activity against Leishmania infantum JPCM5 MCAN/ES/98/LLM-87 promastigotes; type: functional

SMILES | CC50 at 65 h [1] [µM] | EC50 (Leishmania infantum [2]) [µM] | selectivity ratio [3] | EC50 (Leishmania donovani [4]) [µM] | selectivity ratio [5] | EC50 (Leishmania infantum [6]) [µM] | selectivity ratio [7] | EC50 (Leishmania donovani [8]) [µM] | EC50 (Leishmania donovani [9]) [µM] | selectivity ratio [10] | selectivity ratio [11] | Ratio EC50 (Leishmania infantum [12]) | Ratio EC50 (Leishmania infantum [13]) | Ratio EC50 (Leishmania infantum [14])
O=C(c1cc2c([nH]c3ccccc32)c(-c2ccccc2)n1)N1CCN(c2ccc(Cl)cc2)CC1 | > 500 | 33 | > 15.2 | 38.6 | > 12.9 | – | – | – | – | – | – | – | – | –
O=C(c1cc2c([nH]c3ccccc32)c(-c2ccccc2)n1)N1CCN(c2cccc(Cl)c2Cl)CC1 | > 500 | 10.7 | > 46.7 | 6.95 | > 71.9 | 2.9 | > 172 | 5.7 | 6.4 | > 87.7 | > 78.1 | 2 - 5 | – | –
COc1cccc(N2CCN(C(=O)c3cc4c([nH]c5ccccc54)c(-c4ccccc4)n3)CC2)c1 | 205 | 2.89 | 71 | 4.85 | 42.3 | 2.8 | 73.3 | 1.9 | 6.9 | 108 | 29.7 | 2 - 5 | 4 | 4
O=C(c1cc2c([nH]c3ccccc32)c(-c2ccccc2)n1)N1CCN(c2ccccc2Cl)CC1 | > 500 | 15.7 | > 31.8 | 6.98 | > 71.6 | 12.2 | > 41 | 5.8 | 8.5 | > 86.2 | > 58.8 | – | – | –
O=C(c1cc2c([nH]c3ccccc32)c(-c2ccccc2)n1)N1CCN(c2ccc(F)cc2)CC1 | > 500 | 14.1 | > 35.5 | 17.5 | > 28.6 | 11.3 | > 44.2 | 12.6 | 22.3 | > 39.7 | > 22.4 | – | – | –
O=C(c1cc2c([nH]c3ccccc32)c(-c2ccccc2)n1)N1CCN(c2ccccn2)CC1 | > 500 | 34 | > 14.7 | 7.5 | > 66.7 | – | – | 5.1 | 11.9 | > 98 | > 42 | – | – | –
COc1ccc(N2CCN(C(=O)c3cc4c([nH]c5ccccc54)c(-c4ccccc4)n3)CC2)cc1 | > 500 | 9.07 | > 55.1 | 6.32 | > 79.1 | 5.2 | > 96.2 | 2.8 | 9.2 | > 179 | > 54.4 | 2 - 5 | – | –
O=C(c1cc2c([nH]c3ccccc32)c(-c2ccccc2)n1)N1CCN(Cc2ccccc2)CC1 | 28.9 | 24.3 | 1.2 | 16.4 | 1.8 | – | – | 12.6 | 8.8 | 2.3 | 3.3 | – | – | –
N=C(N)c1ccc(OCCCCCOc2ccc(C(=N)N)cc2)cc1 [PENTAMIDINE] | – | 8.31 | – | 6.4 | – | 2.7 | – | 1.6 | 23.7 | – | – | – | – | –
